Laboratory results taken from ChEMBL document CHEMBL1124666, “Novel linked antiviral and antitumor agents related to netropsin and distamycin: synthesis and biological evaluation” (1989).

Columns and labels:
[1] = Minimum cytotoxic concentration in primary rabbit kidney (PRK) cell cultures; format: functional, Oryctolagus cuniculus
[2] = system: Vaccinia virus; test: Minimum inhibitory concentration against vaccinia virus embryonic skin muscle cell cultures; format: functional; settings: Orthopoxvirus vaccinia
[3] = system: Vaccinia virus; test: Minimum cytotoxic concentration against vaccinia virus in HeLa cell cultures; format: functional; settings: Orthopoxvirus vaccinia
[4] = system: P388; test: Inhibitory effect on the proliferation of murine leukemia (P388) cells; format: functional; settings: Mus musculus, read-out: ID50 (the source's name)
[5] = Inhibition of Moloney Murine Leukemia Associated Reverse Transcriptase; format: functional, Mus musculus
[6] = system: Vaccinia virus; test: Minimum inhibitory concentration against Vaccinia virus; format: functional; settings: Orthopoxvirus vaccinia
[7] = system: Vesicular stomatitis virus; test: Minimum inhibitory concentration against Vesicular stomatitis virus; format: functional
[8] = system: Vaccinia virus; test: Minimum cytotoxic concentration against vaccinia virus against embryonic skin muscle cell cultures; format: functional; settings: Orthopoxvirus vaccinia
[9] = system: Vaccinia virus; test: Minimum inhibitory concentration against vaccinia virus in Vero cell cultures of experiment 1; format: functional; settings: Orthopoxvirus vaccinia
[10] = system: Vaccinia virus; test: Minimum cytotoxic concentration against vaccinia virus in Vero cell cultures; format: functional; settings: Orthopoxvirus vaccinia
[11] = system: Vaccinia virus; test: Minimum cytotoxic concentration against vaccinia virus in primary rabbit kidney cell cultures; format: functional; settings: Orthopoxvirus vaccinia
[12] = system: Human alphaherpesvirus 1; test: Minimum inhibitory concentration against Herpes simplex virus 1(KOS); format: functional
[13] = system: Calf thymus DNA; test: Relative binding constant to calf thymus DNA; format: nucleic-acid assay; settings: Bos taurus
In short: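 Ethidium displacement: Tris-EDTA buffer pH 8 with 1.3 μM ethidium bromide and calf thymus DNA (1.35 μM final); drug aliquots added, fluorescence read after a few minutes' equilibration (excitation 525 nm, emission 600 nm). Drug level giving 50% fluorescence decrease converted to relative binding constant taking ethidium binding constant as 10^7 M-1.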

[14] = system: Human alphaherpesvirus 2; test: Minimum inhibitory concentration against Herpes simplex virus 2(G); format: functional
[15] = system: Vaccinia virus; test: Minimum inhibitory concentration against vaccinia virus in HeLa cell cultures; format: functional; settings: Orthopoxvirus vaccinia
[16] = system: Vaccinia virus; test: Minimum inhibitory concentration against vaccinia virus in primary rabbit kidney cell cultures of experiment 1; format: functional; settings: Orthopoxvirus vaccinia
[17] = system: Vaccinia virus; test: Minimum inhibitory concentration against vaccinia virus in Vero cell cultures of experiment 2; format: functional; settings: Orthopoxvirus vaccinia
[18] = system: Vaccinia virus; test: (§1) Minimum inhibitory concentration against vaccinia virus in primary rabbit kidney cell cultures of experiment 2; format: functional, Orthopoxvirus vaccinia
[19] = system: FM3A; test: Inhibitory effect on the proliferation of murine mammary carcinoma (FM3A) cells; format: functional; settings: Mus musculus, read-out: ID50 (the source's name)
[20] = system: Raji; test: Inhibitory effect on the proliferation of human B lymphoblast (Raji) cells; format: functional; settings: read-out: ID50 (the source's name)
[21] = Inhibitory effect on the proliferation of human T-lymphoblast (Molt/4F) cells; format: functional; settings: read-out: ID50 (the source's name)
[22] = system: Vaccinia virus; test: Minimum cytotoxic concentration against vaccinia virus embryonic skin muscle cell cultures; format: functional; settings: Orthopoxvirus vaccinia
[23] = system: Vaccinia virus; test: as §1; format: functional; settings: Orthopoxvirus vaccinia
[24] = system: L1210; test: Inhibitory effect on the proliferation of murine leukemia (L1210) cells; format: functional; settings: Mus musculus, read-out: ID50 (the source's name)
[25] = system: Vaccinia virus; test: Minimum cytotoxic concentration against Vero cell cultures; format: functional; settings: Orthopoxvirus vaccinia
In short: (§2)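 Host cell cultures (primary rabbit kidney, HeLa, Vero, or E6SM embryonic skin-muscle cells, as named) exposed to compound. Minimum cytotoxic concentration taken as the concentration required to cause a microscopically detectable alteration of normal cell morphology.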

[26] = system: FM3A; test: Inhibitory effect on the proliferation of murine mammary carcinoma (FM3A ) cells; format: functional; settings: Mus musculus, read-out: ID50 (the source's name)
[27] = system: L1210; test: Inhibitory effect on the proliferation of murine leukemia (L1210 ) cells; format: functional; settings: Mus musculus, read-out: ID50 (the source's name)
[28] = Inhibitory effect on the proliferation of human T-lymphoblast (Molt/4F ) cells; format: functional; settings: read-out: ID50 (the source's name)
[29] = system: Vaccinia virus; test: Minimum cytotoxic concentration against primary rabbit kidney cell cultures; format: functional; settings: Orthopoxvirus vaccinia; in short: as §2
[30] = system: P388; test: Concentration which leads to inhibitory effect on the proliferation of murine leukemia (P388) cells; format: functional; settings: Mus musculus, read-out: ID50 (the source's name)
In short: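 Murine P388 leukaemia cells grown in Fischer's medium with 10% fetal calf serum. Compounds dissolved in water, or sonicated and given as a suspension if poorly soluble. Cells seeded at 1 × 10^5 per well and grown 72 h at 37 °C in humidified 5% CO2 with drug. Viability read by MTT formazan optical density at 570 nm (reference 630 nm).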

[31] = system: Vaccinia virus; test: Minimum cytotoxic concentration against embryonic skin muscle cell cultures; format: functional; settings: Orthopoxvirus vaccinia; in short: as §2
[32] = system: PRK; test: Compound was evaluated for the minimum cytotoxic concentration in primary rabbit kidney (PRK) cell cultures; format: functional; settings: Oryctolagus cuniculus; in short: as §2
[33] = system: Raji; test: Inhibitory effect on the proliferation of human B lymphoblast (Raji ) cells; format: functional; settings: read-out: ID50 (the source's name)
[34] = system: Vaccinia virus; test: Minimum cytotoxic concentration against HeLa cell cultures; format: functional; settings: Orthopoxvirus vaccinia; in short: as §2
[35] = Orthopoxvirus vaccinia, read-out: MIC

Row | SMILES | MCC [1] [µg/mL] | MIC [2] [µg/mL] | MCC [3] [µg/mL] | IC50 [4] [µg/mL] | ID50 [5] [µg/mL] | MIC [6] [µg/mL] | MIC [7] [µg/mL] | MIC [9] [µg/mL] | MCC [10] [µg/mL] | MCC [11] [µg/mL] | MIC [12] [µg/mL] | Binding constant [13] [M⁻¹] | MIC [14] [µg/mL] | MIC [16] [µg/mL] | MIC [17] [µg/mL] | MIC [18, 35] [µg/mL] | other results
1 | Cl.Cl.Cn1cc(NC(=O)c2cc(NC(=O)CCCCCCCCCC(=O)Nc3cc(C(=O)Nc4cc(C(=O)NCCC(=N)N)n(C)c4)n(C)c3)cn2C)cc1C(=O)NCCC(=N)N | >40 | 0.2 | 100 | 18 | 10.3 | 2 | > 40 | > 40 | 100 | > 40 | > 10 | 1.9e+07 | 20 | 2 |  |  | MCC [8]: > 40 µg/mL; MIC [15]: 20 µg/mL
2 | Cl.Cl.Cn1cc(NC(=O)c2cc(NC(=O)Nc3cc(C(=O)Nc4cc(C(=O)NCCC(=N)N)n(C)c4)n(C)c3)cn2C)cc1C(=O)NCCC(=N)N | >40 | 2 | > 40 | 8 |  | 7 | > 40 | 20 | > 40 | 40 | > 10 | 5.6e+07 | 20 | 7 | 20 | 20 | IC50 [19]: > 100 µg/mL; IC50 [20]: > 100 µg/mL; IC50 [21]: > 100 µg/mL; MCC [22]: 100 µg/mL; MIC [23]: 7 µg/mL; IC50 [24]: > 100 µg/mL
3 | Cl.Cl.Cn1cc(NC(=O)CCC(=O)Nc2cc(C(=O)NCCC(=N)N)n(C)c2)cc1C(=O)NCCC(=N)N |  | 70 |  |  | >400 | 20 | > 100 | > 400 |  |  | > 100 |  | > 40 | 300 | > 400 | 400 | MCC [25]: > 400 µg/mL; IC50 [26]: > 100 µg/mL; MIC [18]: >400 µg/mL; IC50 [27]: > 100 µg/mL; IC50 [28]: > 100 µg/mL; MCC [29]: > 400 µg/mL; IC50 [30]: > 20 µg/mL; MCC [31]: > 400 µg/mL; MCC [32]: > 100 µg/mL; IC50 [33]: > 100 µg/mL; MCC [34]: > 400 µg/mL
